ChEMBL document CHEMBL1128245, “Dual-acting thromboxane receptor antagonist/synthase inhibitors: synthesis and biological properties of [2-substituted-4-(3-pyridyl)-1,3-dioxan-5-yl] alkenoic acids” (J Med Chem, 1995)

Assays:
[1] = organism: Homo sapiens; assay: In vitro inhibition of U-46,619-induced aggregation of unwashed human platelets.; type: functional; conditions: Homo sapiens; read-out: pA2 (converted)
Outline: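 Citrated (3.2%) human venous blood spun at 200g for 10 min. Platelet-rich plasma aggregated with U46619 with or without several antagonist concentrations.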

[2] = tested on: Rattus norvegicus; assay: Ex vivo […] (TXA2 synthase) inhibitory activity after 3 hr of oral dosing (10 mg/kg) in the rat; type: functional
Outline: (§1)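 Rats (n = 6) gavaged, anesthetized, aortic blood taken at 1, 3 or 5 h after dosing. A blood aliquot was challenged with collagen and TXB2 measured by radioimmunoassay; expressed as % inhibition of TXA2 synthase (±SEM).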

[3] = tested on: Rattus norvegicus; assay: Ex vivo […] (TXA2 synthase) inhibitory activity after 5 hr of oral dosing (10 mg/kg) in the rat; type: functional; outline: as §1
[4] = tested on: Rattus norvegicus; assay: Ex vivo […] (TXA2 synthase) inhibitory activity after 1 hr of oral dosing (10 mg/kg) in the rat; type: functional; outline: as §1
[5] = tested on: Rattus norvegicus; assay: Ex vivo TXA2 ([…]) antagonist activity was determined for U-46,619 induced aggregation (dose ratio) after 1 hr of oral dosing (10 mg/kg) in the rat; type: functional
Outline: (§2)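 Conscious rats (n = 6) dosed by oral gavage, then anesthetized and bled from the abdominal aorta at 1, 3 or 5 h. Platelet-rich plasma aggregated with U46619 before and after dosing to give a U46619 dose ratio. ">" values mark the maximum dose ratio achievable at the top U46619 concentration (1 × 10^-4 M).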

[6] = tested on: Rattus norvegicus; assay: Ex vivo TXA2 ([…]) antagonist activity was determined for U-46,619 induced aggregation (dose ratio) after 3 hr of oral dosing (10 mg/kg) in the rat; type: functional; outline: as §2
[7] = tested on: Rattus norvegicus; assay: Ex vivo TXA2 ([…]) antagonist activity was determined for U-46,619 induced aggregation (dose ratio) after 5 hr of oral dosing (10 mg/kg) in the rat; type: functional; outline: as §2
[8] = target: T1, Thromboxane-A synthase (Homo sapiens, UniProt P24557); assay: In vitro Inhibition of thromboxane synthase from human blood platelet microsomes
T1 sequence (P24557 whole entry): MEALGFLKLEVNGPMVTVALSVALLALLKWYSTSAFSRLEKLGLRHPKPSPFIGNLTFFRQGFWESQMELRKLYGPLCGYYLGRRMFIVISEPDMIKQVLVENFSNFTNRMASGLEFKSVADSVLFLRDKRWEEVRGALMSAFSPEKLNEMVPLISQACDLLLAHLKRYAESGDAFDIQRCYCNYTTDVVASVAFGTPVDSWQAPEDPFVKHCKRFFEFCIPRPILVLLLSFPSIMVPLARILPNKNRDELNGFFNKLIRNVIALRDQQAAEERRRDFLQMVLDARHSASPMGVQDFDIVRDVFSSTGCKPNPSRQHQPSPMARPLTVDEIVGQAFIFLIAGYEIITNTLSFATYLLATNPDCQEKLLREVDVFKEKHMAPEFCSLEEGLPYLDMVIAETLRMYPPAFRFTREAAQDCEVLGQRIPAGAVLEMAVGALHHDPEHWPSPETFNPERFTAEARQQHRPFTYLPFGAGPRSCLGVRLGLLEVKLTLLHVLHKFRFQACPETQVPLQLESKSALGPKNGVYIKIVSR
Outline: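 Human blood platelet microsomes incubated with [1-14C]arachidonic acid with or without inhibitor. Conversion to labeled thromboxane B2 quantified radiochromatographically. n = 2.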

[9] = target: T2, Prostacyclin synthase (Homo sapiens, UniProt Q16647); assay: In vitro inhibition of Prostaglandin I2 synthase in cultured human endothelial cells
T2 sequence (Q16647 whole entry): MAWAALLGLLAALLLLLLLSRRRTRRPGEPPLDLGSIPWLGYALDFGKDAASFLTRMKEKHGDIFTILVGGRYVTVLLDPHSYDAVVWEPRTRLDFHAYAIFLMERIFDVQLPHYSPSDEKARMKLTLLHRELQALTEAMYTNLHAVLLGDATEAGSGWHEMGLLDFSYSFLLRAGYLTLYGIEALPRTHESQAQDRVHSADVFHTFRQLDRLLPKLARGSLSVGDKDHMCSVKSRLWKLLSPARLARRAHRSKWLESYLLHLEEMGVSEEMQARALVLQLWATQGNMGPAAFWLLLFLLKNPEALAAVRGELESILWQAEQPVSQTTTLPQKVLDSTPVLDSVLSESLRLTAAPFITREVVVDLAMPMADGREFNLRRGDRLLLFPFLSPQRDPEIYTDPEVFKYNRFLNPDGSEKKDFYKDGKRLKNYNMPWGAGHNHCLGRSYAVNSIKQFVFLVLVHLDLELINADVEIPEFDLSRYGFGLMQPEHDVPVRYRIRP

[10] = tested on: Thromboxane-A synthase (Canis familiaris); assay: Ex vivo […] (TXA2 synthase) inhibitory activity after 5 hr of oral dosing (1 mg/kg) in the dog; conditions: Canis lupus familiaris
[11] = tested on: Thromboxane-A synthase (Canis familiaris); assay: Ex vivo […] (TXA2 synthase) inhibitory activity after 8 hr of oral dosing (1 mg/kg) in the dog; conditions: Canis lupus familiaris
[12] = tested on: Thromboxane-A synthase (Canis familiaris); assay: Ex vivo […] (TXA2 synthase) inhibitory activity after 24 hr of oral dosing (1 mg/kg) in the dog; conditions: Canis lupus familiaris

Compound: CC(C)(Oc1ccc(F)cc1)C1OCC(C/C=C\CCC(=O)O)C(c2cccnc2)O1 (centres undefined)
- Kb [1]: 120 nM
- Inhibition [2]: 80%
- Inhibition [3]: 83%
- Inhibition [4]: 93.2%
- Antagonist activity [5]: 6
- Antagonist activity [6]: 4
- Antagonist activity [7]: 4
- IC50 [8]: 51 nM
- IC50 [9]: 2000 nM

Compound: CC(C)(Oc1ccccc1[N+](=O)[O-])C1OCC(C/C=C\CCC(=O)O)C(c2cccnc2)O1 (centres undefined)
- Kb [1]: 11.2 nM
- Inhibition [2]: 75.8%
- Inhibition [3]: 63.2%
- Inhibition [4]: 85.5%
- Antagonist activity [5]: >57
- Antagonist activity [6]: 9
- Antagonist activity [7]: 3
- IC50 [8]: < 10 nM
- IC50 [9]: < 1000 nM

Compound: N#Cc1ccccc1C1OCC(C/C=C\CCC(=O)O)C(c2cccnc2)O1 (centres undefined)
- Kb [1]: 245 nM
- IC50 [8]: 54 nM
- IC50 [9]: > 100000 nM
- inhibition [10]: 91%
- inhibition [11]: 84%
- inhibition [12]: 82.6%
